Laboratory results: ChEMBL document CHEMBL4385623, “Advances in the structural studies of antibiotic potentiators against Escherichia coli” (2019)
≈ marks a conversion by molar mass, not a printed value. Calls of active or inactive are those of the source. The rule behind the calls is not given here. Peptide text beside a SMILES is read from it. * marks the point of attachment. βNA = c1ccc2cc(N*)ccc2c1

Experiments:
Escherichia coli [1] = experiment: Antibacterial activity against Escherichia coli ATCC 25922 incubated for 24 hrs by spectrophotometric based assay; format: functional; conditions: ATCC 25922, 24 h
Method in brief: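 Intrinsic MIC by broth microdilution. Log-phase cells at 5 × 10^5 CFU/ml in cation-adjusted Mueller-Hinton broth with two-fold serial dilutions of test compound. Aerobic incubation 24 h at 37 °C, then OD600 read. MIC is the lowest concentration giving ≥90% growth inhibition versus drug-free controls.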

Escherichia coli [2] = experiment: Potentiation of clarithromycin-induced antibacterial activity against Escherichia coli ATCC 25922 assessed as fold reduction in clarithromycin MIC at 12.5 ug/ml incubated for 24 hrs by spectrophotometric based assay
Escherichia coli [3] = experiment: Induction of outer membrane permeabilization in Escherichia coli ATCC 25922 assessed as increase in propidium iodide uptake at 1.56 to 12.5 ug/ml by propidium iodide staining based flow cytometric analysis; format: functional, organism-based
Method in brief: (§1)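 Flow cytometry. Log-phase cells grown in CAMH and diluted in PBS to 4 × 10^6 CFU/ml. Compound added at 1/32–¼ MIC (DMSO vehicle controls), in triplicate. Propidium iodide added at 50 μM final; 1 h in the dark at room temperature. Excitation 488 nm, emission 620/30 nm, 30,000 cells per sample. Result is percent PI-positive cells.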

[4] = system: Escherichia coli ATCC 25922; experiment: Inhibition of AcrAB-TolC efflux pump in Escherichia coli ATCC 25922 assessed as inhibition of Hoechst 33342 efflux at 1.56 to 12.5 ug/ml pre-incubated for 5 mins followed by glucose addition by Hoechst 33342 staining based fluorescence assay
Method in brief: (§2)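 Overnight cells washed and resuspended in PBS + 1 mM MgCl2 to OD600 1.0. Energy depleted with 3.13 μM CCCP for 20 min at 37 °C. Loaded with 10 μM Hoechst 33342 for 20 min, then mixed with compound (1/32–¼ MIC, DMSO vehicle) and preincubated 5 min at 37 °C. Efflux started with 50 mM glucose. Fluorescence (ex 355/em 460 nm) read each minute for 40 min at 37 °C.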

Escherichia coli [5] = experiment: Disruption of membrane potential in Escherichia coli ATCC 25922 at 12.5 ug/ml incubated fro 30 mins by DiOC2 probe based flow cytometric analysis; format: functional, organism-based
Method in brief: (§3)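 Log-phase cells grown in CAMH, diluted in PBS to 2 × 10^6 CFU/ml, and treated with compound at ¼ MIC. Controls were DMSO vehicle and 2 μg/ml CCCP, with 0.2% DMSO in all tubes, in triplicate. DiOC2 added at 30 μM; 30 min in the dark at room temperature. Flow cytometry at 488 nm excitation, 10,000 cells. Red (620/30) to green (525/20) fluorescence ratio reported.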

Escherichia coli [6] = experiment: Induction of inner membrane permeabilization in Escherichia coli ATCC 25922 assessed as increase in propidium iodide uptake at 1.56 to 12.5 ug/ml by PI staining based flow cytometric analysis; format: functional, organism-based; method in brief: as §1
Escherichia coli [7] = experiment: Induction of outer membrane permeabilization in Escherichia coli ATCC 25922 assessed as increase in NPN uptake at 1.56 to 12.5 ug/ml incubated for 10 mins by fluorescence assay; format: functional, organism-based
Method in brief: (§4)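 Log-phase cells grown in CAMH, washed, and resuspended in PBS to OD600 1.0. NPN added at 10 μM final for 10 min at room temperature. Compound (1/32–¼ MIC, DMSO vehicle) added, four replicates, then 10 min in the dark at room temperature. Fluorescence read at ex 350/em 420 nm. The 10-min average, minus vehicle wells, is the corrected value.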

Escherichia coli [8] = experiment: Potency index, ratio of potentiation of clarithromycin-induced antibacterial activity of PAbetaN to potentiation of clarithromycin-induced antibacterial activity of test compound against Escherichia coli ATCC 25922 assessed as fold reduction in clarithromycin MIC at 12.5 uM incubated for 24 hrs by spectrophotometric based assay; format: functional
Escherichia coli [9] = experiment: Induction of outer membrane permeabilization in Escherichia coli ATCC 25922 assessed as increase in propidium iodide uptake at 3.13 to 25 ug/ml by PI staining based flow cytometric analysis; format: functional, organism-based; method in brief: as §1
Escherichia coli [10] = experiment: Increase in membrane potential in Escherichia coli ATCC 25922 at 25 ug/ml incubated fro 30 mins by DiOC2 probe based flow cytometric analysis; format: functional, organism-based; method in brief: as §3
Escherichia coli [11] = experiment: Induction of inner membrane permeabilization in Escherichia coli ATCC 25922 assessed as increase in propidium iodide uptake at 3.13 to 25 ug/ml by PI staining based flow cytometric analysis; format: functional, organism-based; method in brief: as §1
Escherichia coli [12] = experiment: Induction of outer membrane permeabilization in Escherichia coli ATCC 25922 assessed as increase in NPN uptake at 3.13 to 25 ug/ml incubated for 10 mins by fluorescence assay; format: functional, organism-based; method in brief: as §4
[13] = system: Escherichia coli ATCC 25922; experiment: Inhibition of AcrAB-TolC efflux pump in Escherichia coli ATCC 25922 assessed as inhibition of Hoechst 33342 efflux at 3.13 to 25 ug/ml pre-incubated for 5 mins followed by glucose addition by Hoechst 33342 staining based fluorescence assay; method in brief: as §2
Escherichia coli [14] = experiment: Disruption of membrane potential in Escherichia coli ATCC 25922 at 25 ug/ml incubated fro 30 mins by DiOC2 probe based flow cytometric analysis; format: functional, organism-based; method in brief: as §3

| Structure (SMILES) | MIC (Escherichia coli [1]) [µg/mL] | fold change (FC) (Escherichia coli [2]) | further results |
| --- | --- | --- | --- |
| NC[C@@H](N)CCCNC(=O)C(CCc1ccccc1)CCc1ccccc1 | 100 (≈ 272 µM) | 32 |  |
| NCCC[C@H](N)CNC(=O)CCc1ccccc1 | > 200 | 1 |  |
| NCC[C@H](N)CNC(=O)C(CCc1ccccc1)CCc1ccccc1 | 100 (≈ 283 µM) | 2 |  |
| CNCCC[C@H](N)CNC(=O)C(CCc1ccccc1)CCc1ccccc1 | 50 (≈ 131 µM) | 2 |  |
| CN(C[C@@H](N)CCCN)C(=O)C(CCc1ccccc1)CCc1ccccc1 | > 200 | 1 |  |
| NCCC[C@H](N)CNC(=O)CC(c1ccccc1)c1ccccc1 | > 200 | 1 |  |
| NNCCC[C@H](N)CNC(=O)C(CCc1ccccc1)CCc1ccccc1 | 200 (≈ 523 µM) | 1 |  |
| NCCC[C@H](N)CNC(=O)C(Cc1ccccc1)Cc1ccccc1 | > 200 | 1 |  |
| NCC[C@H](N)CCNCC(CCc1ccccc1)CCc1ccccc1 | 50 (≈ 141 µM) | 64 |  |
| CN[C@@H](CCCN)CNC(=O)C(CCc1ccccc1)CCc1ccccc1 | > 200 | 1 |  |
| NCCC[C@@H](N)CNC(=O)C(CCc1ccccc1)CCc1ccccc1 | 50 (≈ 136 µM) | 16 |  |
| NCCC[C@H](N)CNC(=O)C(c1ccccc1)c1ccccc1 | > 200 | 2 |  |
| NCC[C@H](N)CCNC(=O)C(CCc1ccccc1)CCc1ccccc1 | 200 (≈ 544 µM) | 16 |  |
| CN(C)CCC[C@H](N)CNC(=O)C(CCc1ccccc1)CCc1ccccc1 | 200 (≈ 506 µM) | 2 |  |
| N=C(N)NCCC[C@H](NC(=O)[C@@H](N)Cc1ccccc1)C(=O)Nc1ccc2ccccc2c1 [PABETAN] (H-Phe-Arg-βNA) | > 200 | 4 |  |
| NCCC[C@H](N)CNC(=O)CC(CCc1ccccc1)CCc1ccccc1 | 50 (≈ 131 µM) | 512 | Activity (Escherichia coli [3]): Active; inhibition [4]: Dose-dependent effect; Activity (Escherichia coli [5]): inactive; Activity (Escherichia coli [6]): Active; Activity (Escherichia coli [7]): Dose-dependent effect; Ratio (Escherichia coli [8]): 128 |
| NCCC[C@H](N)CNC(=O)CCCc1ccccc1 | > 200 | 1 |  |
| NC[C@H](N)CNC(=O)C(CCc1ccccc1)CCc1ccccc1 | 200 (≈ 589 µM) | 16 |  |
| NC[C@@H](N)CCCNCC(CCc1ccccc1)CCc1ccccc1 | 100 (≈ 283 µM) | 32 |  |
| NCCC[C@H](N)CNC(=O)C(CCc1ccccc1)CCc1ccccc1 | 50 (≈ 136 µM) | 16 |  |
| N=C(N)NCCC[C@H](N)CNC(=O)C(CCc1ccccc1)CCc1ccccc1 | > 200 | 4 |  |
| NCCC[C@H](N)CNC(=O)CC(Cc1ccccc1)Cc1ccccc1 | 200 (≈ 566 µM) | 16 |  |
| CN(C)[C@@H](CCCN)CNC(=O)C(CCc1ccccc1)CCc1ccccc1 | 100 (≈ 253 µM) | 2 |  |
| NCCC[C@H](N)C(=O)NC(CCc1ccccc1)CCc1ccccc1 | > 100 | 4 |  |
| NCCC[C@H](N)CNCC(CCc1ccccc1)CCc1ccccc1 | 100 (≈ 283 µM) | 128 | Activity (Escherichia coli [9]): Active; Activity (Escherichia coli [10]): Active; Activity (Escherichia coli [11]): Active; Activity (Escherichia coli [12]): Dose-dependent effect; inhibition [13]: Dose-dependent effect; Activity (Escherichia coli [14]): inactive; Ratio (Escherichia coli [8]): 32 |
